Source: ChEMBL document CHEMBL1148671, “Synthesis and antibacterial activity of C12 des-methyl ketolides” (2006)
Values after ≈ are worked out from the molar mass of the structure shown.

Tests used:
Type in all cases: functional
Staphylococcus aureus [1] = test: Antibacterial activity against Staphylococcus aureus 29213 by broth microdilution method; settings: ATCC29213
Method in brief: (§1)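 In vitro activity was read as the minimum inhibitory concentration (MIC) by broth microdilution and reported in μg/mL. The S. pneumoniae panel included erythromycin-resistant strains carrying mef or erm genes. Telithromycin and clarithromycin were run as comparators in every assay.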

[2] = test system: Staphylococcus epidermidis; test: Antibacterial activity against Staphylococcus epidermidis f50654 by broth microdilution method; method in brief: as §1
Streptococcus pyogenes = test: Antibacterial activity against Streptococcus pyogenes 8668 by broth microdilution method; method in brief: as §1
Streptococcus pneumoniae [3] = test: Antibacterial activity against Streptococcus pneumoniae 49619 by broth microdilution method; method in brief: as §1
Streptococcus pneumoniae [4] = test: Antibacterial activity against erythromycin-resistant Streptococcus pneumoniae mef 5654 by broth microdilution method
[5] = test system: Staphylococcus epidermidis; test: Antibacterial activity against Staphylococcus epidermidis 14990 by broth microdilution method; method in brief: as §1
Streptococcus pneumoniae [6] = test: Antibacterial activity against Streptococcus pneumoniae 297-749 by broth microdilution method; method in brief: as §1
Enterococcus faecalis [7] = test: Antibacterial activity against Enterococcus faecalis bc11148-2 by broth microdilution method; method in brief: as §1
Haemophilus influenzae [8] = test: Antibacterial activity against Haemophilus influenzae 2762 by broth microdilution method; method in brief: as §1
Streptococcus pneumoniae [9] = test: Antibacterial activity against erythromycin-resistant Streptococcus pneumoniae erm 6849 by broth microdilution method
Haemophilus influenzae [10] = test: Antibacterial activity against Haemophilus influenzae 49247 by broth microdilution method; method in brief: as §1
Streptococcus pneumoniae [11] = test: Antibacterial activity against erythromycin-resistant Streptococcus pneumoniae mef S 3427 by broth microdilution method
Staphylococcus aureus [12] = test: Antibacterial activity against Staphylococcus aureus 33591 by broth microdilution method; method in brief: as §1
Enterococcus faecalis [13] = test: Antibacterial activity against Enterococcus faecalis 29212 by broth microdilution method; method in brief: as §1
Streptococcus pneumoniae [14] = test: Antibacterial activity against Streptococcus pneumoniae 280-962 by broth microdilution method; method in brief: as §1

Row | Structure (SMILES) | MIC (Staphylococcus aureus [1]) | MIC [2] | MIC (Streptococcus pyogenes) | MIC (Streptococcus pneumoniae [3]) | MIC (Streptococcus pneumoniae [4]) | MIC [5] | MIC (Streptococcus pneumoniae [6]) | MIC (Enterococcus faecalis [7]) | MIC (Haemophilus influenzae [8]) | MIC (Streptococcus pneumoniae [9]) | MIC (Haemophilus influenzae [10]) | MIC (Streptococcus pneumoniae [11]) | MIC (Staphylococcus aureus [12]) | MIC (Enterococcus faecalis [13]) | MIC (Streptococcus pneumoniae [14])
1 | CC[C@H]1OC(=O)[C@H](C)C(=O)[C@H](C)[C@@H](O[C@@H]2O[C@H](C)C[C@H](N(C)C)[C@H]2O)[C@](C)(OC)C[C@@H](C)C(=O)[C@H](C)[C@@H]2[C@@H]1OC(=O)N2CCCC(C)(C)n1cnc2ncccc21 | 0.2 µg/mL (≈ 0.25 µM) | 0.1 µg/mL (≈ 0.125 µM) | ≤ 0.05 µg/mL | ≤ 0.05 µg/mL | 1.56 µg/mL (≈ 1.95 µM) | 0.1 µg/mL (≈ 0.125 µM) | ≤ 0.05 µg/mL | 1.56 µg/mL (≈ 1.95 µM) | 1.56 µg/mL (≈ 1.95 µM) | 6.25 µg/mL (≈ 7.81 µM) | 6.25 µg/mL (≈ 7.81 µM) | 0.2 µg/mL (≈ 0.25 µM) | > 50 µg/mL | ≤ 0.05 µg/mL | ≤ 0.05 µg/mL
2 | CC[C@H]1OC(=O)[C@H](C)C(=O)[C@H](C)[C@@H](O[C@@H]2O[C@H](C)C[C@H](N(C)C)[C@H]2O)[C@](C)(OC)C[C@@H](C)C(=O)[C@H](C)[C@@H]2[C@@H]1OC(=O)N2CCCCn1cnc(-c2ccc(C)nc2)c1 | 0.2 µg/mL (≈ 0.246 µM) | 0.2 µg/mL (≈ 0.246 µM) | ≤ 0.05 µg/mL | ≤ 0.05 µg/mL | 1.56 µg/mL (≈ 1.92 µM) | 0.2 µg/mL (≈ 0.246 µM) | ≤ 0.05 µg/mL | 3.13 µg/mL (≈ 3.85 µM) | 1.56 µg/mL (≈ 1.92 µM) | 50 µg/mL (≈ 61.6 µM) | 3.13 µg/mL (≈ 3.85 µM) | 0.4 µg/mL (≈ 0.493 µM) | > 50 µg/mL | 0.1 µg/mL (≈ 0.123 µM) | ≤ 0.05 µg/mL
3 | CC[C@H]1OC(=O)[C@H](C)C(=O)[C@H](C)[C@@H](O[C@@H]2O[C@H](C)C[C@H](N(C)C)[C@H]2O)[C@](C)(OC)C[C@@H](C)C(=O)[C@H](C)[C@@H]2[C@@H]1OC(=O)N2CCCCn1cnc(-c2ccc(OC)nc2)c1 | 0.2 µg/mL (≈ 0.242 µM) | 0.2 µg/mL (≈ 0.242 µM) | ≤ 0.05 µg/mL | ≤ 0.05 µg/mL | 0.78 µg/mL (≈ 0.942 µM) | 0.1 µg/mL (≈ 0.121 µM) | ≤ 0.05 µg/mL | 6.25 µg/mL (≈ 7.55 µM) | 1.56 µg/mL (≈ 1.88 µM) | 50 µg/mL (≈ 60.4 µM) | 6.25 µg/mL (≈ 7.55 µM) | 0.1 µg/mL (≈ 0.121 µM) | > 50 µg/mL | ≤ 0.05 µg/mL | ≤ 0.05 µg/mL
4 | CC[C@H]1OC(=O)[C@H](C)C(=O)[C@H](C)[C@@H](O[C@@H]2O[C@H](C)C[C@H](N(C)C)[C@H]2O)[C@](C)(OC)C[C@@H](C)C(=O)[C@H](C)[C@@H]2[C@@H]1OC(=O)N2CCCC(C)(C)n1cnc(-c2cccnc2)c1 | 0.2 µg/mL (≈ 0.242 µM) | 0.1 µg/mL (≈ 0.121 µM) | ≤ 0.05 µg/mL | ≤ 0.05 µg/mL | 1.56 µg/mL (≈ 1.89 µM) | 0.1 µg/mL (≈ 0.121 µM) | ≤ 0.05 µg/mL | 1.56 µg/mL (≈ 1.89 µM) | 1.56 µg/mL (≈ 1.89 µM) | 0.4 µg/mL (≈ 0.484 µM) | 3.13 µg/mL (≈ 3.79 µM) | 0.2 µg/mL (≈ 0.242 µM) | > 50 µg/mL | 0.1 µg/mL (≈ 0.121 µM) | ≤ 0.05 µg/mL
5 | CC[C@H]1OC(=O)[C@H](C)C(=O)[C@H](C)[C@@H](O[C@@H]2O[C@H](C)C[C@H](N(C)C)[C@H]2O)[C@](C)(OC)C[C@@H](C)C(=O)[C@H](C)[C@@H]2[C@@H]1OC(=O)N2CCCCn1cnc(-c2ccc(Cl)nc2)c1 | 0.2 µg/mL (≈ 0.24 µM) | 0.2 µg/mL (≈ 0.24 µM) | ≤ 0.05 µg/mL | ≤ 0.05 µg/mL | 0.78 µg/mL (≈ 0.937 µM) | 0.1 µg/mL (≈ 0.12 µM) | ≤ 0.05 µg/mL | 0.4 µg/mL (≈ 0.481 µM) | 1.56 µg/mL (≈ 1.87 µM) | 0.4 µg/mL (≈ 0.481 µM) | 6.25 µg/mL (≈ 7.51 µM) | 0.1 µg/mL (≈ 0.12 µM) | > 50 µg/mL | ≤ 0.05 µg/mL | ≤ 0.05 µg/mL
6 | CC[C@H]1OC(=O)[C@H](C)C(=O)[C@H](C)[C@@H](O[C@@H]2O[C@H](C)C[C@H](N(C)C)[C@H]2O)[C@](C)(OC)C[C@@H](C)C(=O)[C@H](C)[C@@H]2[C@@H]1OC(=O)N2CCCCn1cnc(-c2ccc(F)nc2)c1 | 0.2 µg/mL (≈ 0.245 µM) | 0.78 µg/mL (≈ 0.956 µM) | ≤ 0.05 µg/mL | ≤ 0.05 µg/mL | 0.78 µg/mL (≈ 0.956 µM) | 0.2 µg/mL (≈ 0.245 µM) | ≤ 0.05 µg/mL | 25 µg/mL (≈ 30.6 µM) | 0.78 µg/mL (≈ 0.956 µM) | 12.5 µg/mL (≈ 15.3 µM) | 3.13 µg/mL (≈ 3.84 µM) | 0.78 µg/mL (≈ 0.956 µM) | > 50 µg/mL | ≤ 0.05 µg/mL | 0.2 µg/mL (≈ 0.245 µM)
